Active and inactive are the calls of the source. No cut-off for these calls is given here.
Experiments:
[1] = molecular target: Kappa-type opioid receptor (Homo sapiens, UniProt P41145); test: biochemical; assay type: cell-based, HEK293
[2] = molecular target: Delta-type opioid receptor (Homo sapiens, UniProt P41143); test: In vitro binding affinity against cloned human Opioid receptor delta 1 expressed in HEK 293S cells; assay type: cell-based, HEK293
Outline: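 Compounds tested at 5 or 10 concentrations in duplicate, in 50 mM Tris, 3 mM MgCl2, 1 mg/mL BSA, pH 7.4. Bound radioactivity measured at equilibrium by filtration. Nonspecific binding defined with 10 µM naloxone. IC50 from a two-parameter logistic fit.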

[3] = molecular target: T1, Mu-type opioid receptor (Homo sapiens, UniProt P35372); test: biochemical; assay type: cell-based, HEK293
[4] = Selectivity of mu IC50 to that of delta IC50 was calculated; NA means Insufficient binding potency
Outline: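 Ratio = delta IC50 / mu IC50, from radioligand displacement on HEK-293S P2 membranes expressing human receptors. […] Tris 50 mM, MgCl2 3 mM, BSA 1 mg/mL, pH 7.4. Filtration at equilibrium; 10 µM naloxone defined nonspecific binding. IC50 from logistic fits.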

[5] = molecular target: T1, Mu-type opioid receptor; test: Tested for effective concentration against cloned human Opioid receptor mu 1
Outline: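 GTP[γ]35S binding using HEK-293S membranes expressing hμ (0.2 pmol/mg protein). Filtration after 1 h. Stimulated binding defined with 30 µM DAMGO. EC50 from a three-parameter logistic fit.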

Sequence of Kappa-type opioid receptor (P41145 whole entry): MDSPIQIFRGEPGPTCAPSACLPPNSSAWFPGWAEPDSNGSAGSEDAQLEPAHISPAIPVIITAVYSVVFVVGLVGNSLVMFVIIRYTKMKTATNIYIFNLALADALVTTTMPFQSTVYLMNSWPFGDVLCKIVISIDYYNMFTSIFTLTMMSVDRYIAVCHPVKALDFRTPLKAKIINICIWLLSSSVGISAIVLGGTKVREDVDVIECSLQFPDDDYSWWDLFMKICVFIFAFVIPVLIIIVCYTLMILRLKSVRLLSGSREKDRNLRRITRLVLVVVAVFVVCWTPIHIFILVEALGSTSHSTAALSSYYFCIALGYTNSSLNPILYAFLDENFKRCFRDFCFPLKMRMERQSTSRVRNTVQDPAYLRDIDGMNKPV
Sequence of Delta-type opioid receptor (P41143 whole entry): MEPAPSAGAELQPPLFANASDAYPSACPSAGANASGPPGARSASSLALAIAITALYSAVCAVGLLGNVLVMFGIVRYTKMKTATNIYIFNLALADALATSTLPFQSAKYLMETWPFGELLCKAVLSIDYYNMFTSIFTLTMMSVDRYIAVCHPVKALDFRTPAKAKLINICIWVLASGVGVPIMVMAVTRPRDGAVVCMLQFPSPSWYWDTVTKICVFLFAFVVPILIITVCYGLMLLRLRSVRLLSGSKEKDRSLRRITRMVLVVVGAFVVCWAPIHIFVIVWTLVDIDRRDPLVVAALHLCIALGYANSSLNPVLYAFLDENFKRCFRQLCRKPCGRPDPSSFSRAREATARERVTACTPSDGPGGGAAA
T1 sequence (P35372 whole entry): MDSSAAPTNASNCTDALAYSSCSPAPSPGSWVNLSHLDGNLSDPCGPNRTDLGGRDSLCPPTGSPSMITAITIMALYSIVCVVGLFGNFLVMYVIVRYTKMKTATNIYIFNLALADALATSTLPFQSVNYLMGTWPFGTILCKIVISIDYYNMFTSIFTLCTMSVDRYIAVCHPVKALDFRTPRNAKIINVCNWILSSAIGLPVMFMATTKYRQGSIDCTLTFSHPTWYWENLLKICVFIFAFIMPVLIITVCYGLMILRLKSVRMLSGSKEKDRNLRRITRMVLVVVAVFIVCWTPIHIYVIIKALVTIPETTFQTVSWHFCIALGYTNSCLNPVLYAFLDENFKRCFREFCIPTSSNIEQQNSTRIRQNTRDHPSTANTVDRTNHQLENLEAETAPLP

C[C@@H]1[C@H]2c3cc(Br)ccc3C[C@@H](c3ccc(Br)cc32)N1CC1CC1
IC50 [1]: > 4.9 µM | IC50 [2]: > 10 µM | IC50 [3]: 2.05 µM

CN1CC[C@]23CCCC[C@H]2[C@H]1Cc1ccc(O)cc13 [LEVORPHANOL]
IC50 [1]: 0.004 µM | IC50 [2]: 0.0051 µM

COc1ccc2c(c1)[C@H]1c3cc(OC)ccc3[C@H](C2)N2CCC[C@@H]12
IC50 [1]: > 10 µM | IC50 [2]: 4.04 µM | IC50 [3]: 0.16 µM

c1ccc2c(c1)C[C@@H]1c3ccccc3[C@H]2[C@@H]2CCCCN12
IC50 [1]: 7.4 µM | IC50 [2]: > 10 µM | IC50 [3]: 0.39 µM

C[C@@H]1[C@H]2c3ccccc3C[C@@H](c3ccccc32)N1Cc1ccccc1
IC50 [1]: > 5.8 µM | IC50 [2]: > 8.8 µM | IC50 [3]: > 10 µM

COc1cc2c(cc1OC)[C@H]1c3cc(OC)c(OC)cc3[C@H](C2)N(C)[C@@H]1C
IC50 [1]: > 10 µM | NA [4]: inactive | IC50 [2]: > 10 µM | IC50 [3]: > 10 µM

Oc1ccc2c(c1)[C@H]1c3cc(O)ccc3[C@H](C2)N2CCC[C@@H]12
IC50 [1]: 7.2 µM | IC50 [2]: 3.8 µM | IC50 [3]: 0.13 µM

C[C@H]1[C@H]2c3ccccc3C[C@H](c3ccccc32)N1C
IC50 [1]: > 10 µM | IC50 [2]: > 10 µM | IC50 [3]: 0.611 µM

CN1[C@@H]2Cc3ccccc3[C@@H](c3ccccc32)[C@@H]1CCCO
IC50 [1]: > 10 µM | IC50 [2]: > 10 µM | IC50 [3]: 1.15 µM

COc1cc2c(cc1OC)[C@@H]1c3cc(OC)c(OC)cc3[C@@H](C2)N(C)[C@H]1C
IC50 [1]: > 10 µM | NA [4]: inactive | IC50 [2]: > 5.7 µM

C[C@@H]1[C@H]2c3cc(O)ccc3C[C@@H](c3ccc(O)cc32)N1CC1CC1
IC50 [1]: 0.204 µM | IC50 [2]: 0.46 µM | IC50 [3]: 0.0064 µM

C[C@@H]1[C@H]2c3cc(Nc4ccccc4)ccc3C[C@@H](c3ccc(Nc4ccccc4)cc32)N1C
IC50 [1]: 3.6 µM | IC50 [2]: 0.53 µM | IC50 [3]: 0.056 µM

C[C@@H]1[C@H]2c3cc(NCc4ccccc4)ccc3C[C@@H](c3ccc(NCc4ccccc4)cc32)N1CC1CC1
IC50 [1]: 0.031 µM | IC50 [2]: 0.049 µM | IC50 [3]: 0.007 µM

C[C@@H]1[C@H]2c3cc(N4CCOCC4)ccc3C[C@@H](c3ccc(N4CCOCC4)cc32)N1C
IC50 [1]: > 10 µM | IC50 [2]: 7.5 µM | IC50 [3]: 0.69 µM

CC(C)[C@H]1[C@H]2c3ccccc3C[C@H](c3ccccc32)N1C
IC50 [1]: 3.41 µM | IC50 [2]: > 10 µM | IC50 [3]: 0.695 µM

COc1ccc2c(c1)[C@H]1c3cc(OC)ccc3[C@H](C2)N(C)[C@@H]1C
IC50 [1]: > 10 µM | NA [4]: inactive | IC50 [2]: > 10 µM | IC50 [3]: 0.42 µM

CN1[C@@H]2Cc3ccccc3[C@@H](c3ccccc32)[C@@H]1Cc1ccccc1
IC50 [1]: 1.71 µM | IC50 [2]: 3.44 µM | IC50 [3]: 1.05 µM

C[C@H]1N[C@@H]2Cc3ccccc3[C@H]1c1ccccc12
IC50 [1]: > 10 µM | IC50 [2]: > 10 µM | IC50 [3]: 0.65 µM

CC(=O)Oc1ccc2c(c1)[C@H]1c3cc(OC(C)=O)ccc3[C@H](C2)N(CC2CC2)[C@@H]1C
IC50 [1]: 2.02 µM | IC50 [2]: 3.3 µM | IC50 [3]: 0.044 µM

CC(=O)Oc1ccc2c(c1)[C@H]1c3cc(OC(C)=O)ccc3[C@H](C2)N(C)[C@@H]1C
IC50 [1]: > 9.5 µM | IC50 [2]: > 4.7 µM | IC50 [3]: 0.2 µM

C[C@@H]1[C@H]2c3ccccc3C[C@@H](c3ccccc32)N1C
IC50 [1]: > 75 µM | IC50 [2]: > 10 µM | IC50 [3]: 0.23 µM

C[C@@H]1[C@H]2c3cc(Br)ccc3C[C@@H](c3ccc(Br)cc32)N1C
IC50 [1]: 6.92 µM | IC50 [2]: 8.84 µM | IC50 [3]: 0.36 µM

CC(=O)N1[C@H](C)[C@H]2c3ccccc3C[C@H]1c1ccccc12
IC50 [1]: > 10 µM | IC50 [2]: > 10 µM | IC50 [3]: > 9.5 µM

Brc1ccc2c(c1)[C@H]1c3cc(Br)ccc3[C@H](C2)N2CCC[C@@H]12
IC50 [1]: 7.4 µM | IC50 [2]: 5.02 µM | IC50 [3]: 0.5 µM

COc1ccc2c(c1)[C@H]1c3cc(OC)ccc3[C@H](C2)N(CC2CC2)[C@@H]1C
IC50 [1]: 5.33 µM | IC50 [2]: 6.63 µM | IC50 [3]: 1.03 µM

C[C@@H]1[C@H]2c3cc(NCc4ccccc4)ccc3C[C@@H](c3ccc(NCc4ccccc4)cc32)N1C
IC50 [1]: 0.64 µM | EC50 [5]: 4.3 µM | IC50 [2]: 0.12 µM | IC50 [3]: 0.008 µM

C[C@@H]1[C@H]2c3cc(N4CCN(C)CC4)ccc3C[C@@H](c3ccc(N4CCN(C)CC4)cc32)N1CC1CC1
IC50 [1]: 1.6 µM | IC50 [2]: 2.04 µM | IC50 [3]: 0.69 µM

Brc1ccc(CNc2ccc3c(c2)[C@H]2c4cc(NCc5ccc(Br)cc5)ccc4[C@H](C3)N3CCC[C@@H]23)cc1
IC50 [1]: 7 µM | IC50 [2]: 5.3 µM | IC50 [3]: 0.12 µM

COc1cc2c(cc1OC)[C@H]1c3cc(OC)c(OC)cc3[C@H](C2)N(CC2CC2)[C@@H]1C
IC50 [1]: > 10 µM | NA [4]: inactive | IC50 [2]: > 10 µM | IC50 [3]: > 10 µM

CC(C)C[C@H]1[C@H]2c3ccccc3C[C@H](c3ccccc32)N1C
IC50 [1]: 2.97 µM | IC50 [2]: > 8.7 µM | IC50 [3]: 1.01 µM

c1ccc2c(c1)C[C@H]1c3ccccc3[C@H]2[C@@H]2CCCN12
IC50 [1]: 6.1 µM | IC50 [2]: > 7.8 µM | IC50 [3]: 0.059 µM

C=CCN1[C@H](C)[C@H]2c3ccccc3C[C@H]1c1ccccc12
IC50 [1]: > 4 µM | IC50 [2]: > 9.7 µM | IC50 [3]: 2 µM

C[C@@H]1[C@H]2c3cc(O)ccc3C[C@@H](c3ccc(O)cc32)N1C
IC50 [1]: 0.961 µM | IC50 [2]: 1.3 µM | IC50 [3]: 0.016 µM

C[C@@H]1[C@H]2c3ccccc3C[C@@H](c3ccccc32)N1CC1CC1
IC50 [1]: > 10 µM | IC50 [2]: > 10 µM | IC50 [3]: 1.08 µM

CC(=O)Oc1ccc2c(c1)[C@H]1c3cc(OC(C)=O)ccc3[C@H](C2)N2CCC[C@@H]12
IC50 [1]: > 6 µM | IC50 [2]: 2.9 µM | IC50 [3]: 0.22 µM

C[C@@H]1[C@H]2c3cc(Nc4ccccc4)ccc3C[C@@H](c3ccc(Nc4ccccc4)cc32)N1CC1CC1
IC50 [1]: 1.2 µM | IC50 [2]: 0.89 µM | IC50 [3]: 0.082 µM

C[C@@H]1[C@H]2c3cc(N4CCN(C)CC4)ccc3C[C@@H](c3ccc(N4CCN(C)CC4)cc32)N1C
IC50 [1]: 3.2 µM | IC50 [2]: 2.5 µM | IC50 [3]: 0.053 µM

Fc1ccc2c(c1)[C@H]1c3cc(F)ccc3[C@H](C2)N2CCC[C@@H]12
IC50 [1]: > 6.4 µM | IC50 [2]: > 10 µM | IC50 [3]: 0.103 µM

Source: ChEMBL document CHEMBL1145019, “The power of visual imagery in drug design. Isopavines as a new class of morphinomimetics and their human opioid receptor binding activity” (J Med Chem, 2003)
